From ChEMBL document CHEMBL4715736, “Identification of anticancer agents based on the thieno[2,3-b]pyridine and 1H-pyrazole molecular scaffolds” (2016)

tested on: HOP-62; assay: Growth inhibition of human HOP-62 cells incubated for 48 hrs by sulforhodamine B assay; type: functional; settings: not given
Procedure, shortened: (§1)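 NCI60 panel at the NCI Developmental Therapeutics Program. Only compounds active in the 10 µM screen went to dose-response testing. GI50, the concentration giving 50% of maximal inhibition of proliferation, and TGI, the concentration giving total growth inhibition, were derived from the dose-response curves.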

Structure (SMILES)	GI50 [µM]	LC50 [µM]	TGI [µM]
Cc1cc(C)c(NC(=O)c2sc3nc4c(cc3c2N)CN(Cc2ccccc2)CC4)c(C)c1	7.73	> 100	> 100

tested on: NCI-H322M; assay: Growth inhibition of human NCI-H322M cells incubated for 48 hrs by sulforhodamine B assay; type: functional; settings: not given; procedure, shortened: as §1

Structure (SMILES)	GI50 [µM]	TGI [µM]
Cc1cc(C)c(NC(=O)c2sc3nc4c(cc3c2N)CN(Cc2ccccc2)CC4)c(C)c1	8.65	> 100

same assay, conditions: read-out: LC50 (the source's name)

Structure (SMILES)	CC50 [µM]
Cc1cc(C)c(NC(=O)c2sc3nc4c(cc3c2N)CN(Cc2ccccc2)CC4)c(C)c1	> 100

tested on: KM12; assay: Growth inhibition of human KM12 cells incubated for 48 hrs by sulforhodamine B assay; type: functional; settings: not given; procedure, shortened: as §1

Structure (SMILES)	GI50 [µM]	LC50 [µM]	TGI [µM]
Cc1cc(C)c(NC(=O)c2sc3nc4c(cc3c2N)CN(Cc2ccccc2)CC4)c(C)c1	3.26	> 100	43.1

tested on: SF-295; assay: Growth inhibition of human SF-295 cells incubated for 48 hrs by sulforhodamine B assay; type: functional; settings: not given
Procedure, shortened: (§2)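 NCI DTP 60-line human tumour panel. Dose-response curves were run only for ligands active in the initial 10 µM screen. GI50 (concentration giving 50% of maximal inhibition of proliferation) and TGI (concentration giving total growth inhibition) were derived from these curves.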

Structure (SMILES)	GI50 [µM]	LC50 (concentration killing 50% of cells) [µM]	TGI [µM]
Cc1cc(C)c(NC(=O)c2sc3nc4c(cc3c2N)CN(Cc2ccccc2)CC4)c(C)c1	1.89	> 100	64.7

tested on: LOX IMVI; assay: Growth inhibition of human LOX IMVI cells incubated for 48 hrs by sulforhodamine B assay; type: functional; settings: not given; procedure, shortened: as §1

Structure (SMILES)	GI50 [µM]	LC50 [µM]	TGI [µM]
Cc1cc(C)c(NC(=O)c2sc3nc4c(cc3c2N)CN(Cc2ccccc2)CC4)c(C)c1	5.01	50.9	18.1

tested on: UACC-257; assay: Growth inhibition of human UACC-257 cells incubated for 48 hrs by sulforhodamine B assay; type: functional; settings: not given; procedure, shortened: as §2

Structure (SMILES)	GI50 [µM]	LC50 (concentration killing 50% of cells) [µM]	TGI [µM]
Cc1cc(C)c(NC(=O)c2sc3nc4c(cc3c2N)CN(Cc2ccccc2)CC4)c(C)c1	6.71	> 100	> 100

tested on: SN12C; assay: Growth inhibition of human SN12C cells incubated for 48 hrs by sulforhodamine B assay; type: functional; settings: not given; procedure, shortened: as §2

Structure (SMILES)	GI50 [µM]	TGI [µM]
Cc1cc(C)c(NC(=O)c2sc3nc4c(cc3c2N)CN(Cc2ccccc2)CC4)c(C)c1	5.6	> 100

same assay, conditions: read-out: LC50 (the source's name)

Structure (SMILES)	CC50 [µM]
Cc1cc(C)c(NC(=O)c2sc3nc4c(cc3c2N)CN(Cc2ccccc2)CC4)c(C)c1	> 100

tested on: MDA-MB-231; assay: Growth inhibition of human MDA-MB-231 cells incubated for 48 hrs by sulforhodamine B assay; type: functional; settings: not given; procedure, shortened: as §1

Structure (SMILES)	GI50 [µM]	TGI [µM]
Cc1cc(C)c(NC(=O)c2sc3nc4c(cc3c2N)CN(Cc2ccccc2)CC4)c(C)c1	5.75	58.9

same assay, conditions: read-out: LC50 (the source's name)

Structure (SMILES)	CC50 [µM]
Cc1cc(C)c(NC(=O)c2sc3nc4c(cc3c2N)CN(Cc2ccccc2)CC4)c(C)c1	> 100

tested on: Hs-578T; assay: Growth inhibition of human Hs-578T cells incubated for 48 hrs by sulforhodamine B assay; type: functional; settings: not given; procedure, shortened: as §1

Structure (SMILES)	GI50 [µM]	TGI [µM]
Cc1cc(C)c(NC(=O)c2sc3nc4c(cc3c2N)CN(Cc2ccccc2)CC4)c(C)c1	2.66	65.9

same assay, conditions: read-out: LC50 (the source's name)

Structure (SMILES)	CC50 [µM]
Cc1cc(C)c(NC(=O)c2sc3nc4c(cc3c2N)CN(Cc2ccccc2)CC4)c(C)c1	> 100
